Data set [1] relates to Hepatocyte. The data set is described as follows: Drug level in human hepatocytes treated with [14C]-rivoglitazone at 30 uM after 3 hrs by radio-HPLC/LC-MS/MS analysis in presence of UDPGA, UDPGA/SAM and NADPH-generating system. Format: ADME, cell-based.
For data set [2], the target named is Cytochrome P450 2C19 (Homo sapiens, UniProt P33261). The data set is described as follows: Activity of human CYP2C19 expressed in microsomes isolated from baculovirus infected insect cell assessed as enzyme-mediated compound formation treated with [14C]-rivoglitazone at 20 uM after 2 hrs by radio-HPLC/LC-MS/MS analysis in presence of NADPH-generating system. It counts as ADME. The method in brief:
(§1)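 Baculovirus/insect-cell microsomes expressing single human CYPs, 1 mg/ml protein, with 50 mM potassium phosphate (pH 7.4) or 100 mM Tris-HCl (pH 7.5). NADPH-generating system: 2 mM NADP⁺, 20 mM glucose 6-phosphate, 2 units/ml G6PDH, 10 mM MgCl₂. [¹⁴C]rivoglitazone at 20 μM, 2 h at 37°C with shaking. Control used insect-cell control supersomes. Stopped with acetonitrile; supernatant concentrated under nitrogen; metabolites analysed by radio-HPLC, LC-MS and LC-MS/MS.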

The nature of data set [3]: Drug metabolism in monkey hepatocytes assessed as formation of (2S,3S,4S,5R,6R)-3,4,5-trihydroxy-6-(5-(4-((6-methoxy-1-methyl-1H-benzo[d]imidazol-2-yl)methoxy)benzyl)-2,4-dioxothiazolidin-3-yl)tetrahydro-2H-pyran-2-carboxylic acid at 30 uM after 3 hrs by radio-HPLC/LC-MS/MS analysis in presence of UDPGA and UDPGA/SAM. Conditions: cynomolgus monkey.
The nature of data set [4]: Drug metabolism in monkey hepatocytes assessed as formation of 2-mercapto-3-(4-((6-methoxy-1-methyl-1H-benzo[d]imidazol-2-yl)methoxy)phenyl)propanoic acid at 30 uM after 3 hrs by radio-HPLC/LC-MS/MS analysis in presence of UDPGA, UDPGA/SAM and NADPH-generating system. Conditions: cynomolgus monkey.
In data set [5] the target is T1, Cytochrome P450 2D6 (Homo sapiens, UniProt P10635). The data set is described as follows: Activity of human CYP2D6 expressed in microsomes isolated from baculovirus infected insect cell assessed as enzyme-mediated (2S,3S,4S,5R,6R)-6-((1-carboxy-2-(4-((6-methoxy-1-methyl-1H-benzo[d]imidazol-2-yl)methoxy)phenyl)ethylthio)carbonylamino)-3,4,5-trihydroxytetrahydro-2H-pyran-2-carboxylic acid formation at 20 uM after 2 hrs by radio-HPLC/LC-MS/MS analysis in presence of NADPH-generating system/SAM. Format: ADME.

For data set [6], the target named is Cytochrome P450 2C9 (Homo sapiens, UniProt P11712). Briefly: Activity of human CYP2C9 expressed in microsomes isolated from baculovirus infected insect cell assessed as enzyme-mediated 2-((4-((2,4-dioxothiazolidin-5-yl)methyl)phenoxy)methyl)-1-methyl-1H-benzo[d]imidazol-6-yl hydrogen sulfate formation at 20 uM after 2 hrs by radio-HPLC/LC-MS/MS analysis. It counts as ADME. In a few lines:
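Baculovirus-insect-cell microsomes expressing the human CYP (1 mg/ml protein) were incubated with [14C]rivoglitazone (20 μM) in 50 mM potassium phosphate (pH 7.4) or 100 mM Tris-HCl (pH 7.5) with an NADPH-generating system (2 mM NADP+, 20 mM glucose 6-phosphate, 2 units/ml G6PDH, 10 mM MgCl2) for 2 h at 37°C. Insect-cell control supersomes served as the control. Reactions were stopped with acetonitrile, and the concentrated supernatants were analysed by radio-HPLC, LC-MS and LC-MS/MS.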

Data set [7] deals with T1, Cytochrome P450 2D6. The data set is described as follows: Activity of human CYP2D6 expressed in microsomes isolated from baculovirus infected insect cell assessed as enzyme-mediated 3-(4-((6-methoxy-1-methyl-1H-benzo[d]imidazol-2-yl)methoxy)phenyl)-2-(methylthio)propanamide formation at 20 uM after 2 hrs by radio-HPLC/LC-MS/MS analysis in presence of NADPH-generating system/SAM. Format: ADME.

The target in data set [8] is T2, UDP-glucuronosyltransferase 1A7 (Homo sapiens, UniProt Q9HAW7).
T2 sequence (Q9HAW7 whole entry): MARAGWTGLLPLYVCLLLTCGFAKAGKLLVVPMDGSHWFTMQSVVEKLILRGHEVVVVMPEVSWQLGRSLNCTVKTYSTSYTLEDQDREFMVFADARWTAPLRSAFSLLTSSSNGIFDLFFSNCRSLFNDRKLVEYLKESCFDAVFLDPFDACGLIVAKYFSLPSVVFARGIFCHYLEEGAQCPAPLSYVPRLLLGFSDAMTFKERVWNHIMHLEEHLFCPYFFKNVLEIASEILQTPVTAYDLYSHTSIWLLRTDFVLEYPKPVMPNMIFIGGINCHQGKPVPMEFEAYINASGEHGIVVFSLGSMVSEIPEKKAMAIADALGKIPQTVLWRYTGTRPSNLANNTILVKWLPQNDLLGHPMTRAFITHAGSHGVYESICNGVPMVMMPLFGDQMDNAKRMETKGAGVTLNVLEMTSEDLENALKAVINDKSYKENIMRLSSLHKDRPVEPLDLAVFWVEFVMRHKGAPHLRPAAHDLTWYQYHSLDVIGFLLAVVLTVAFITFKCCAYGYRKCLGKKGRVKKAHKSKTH
Briefly: Activity of human UGT1A7 expressed in microsomes isolated from baculovirus infected insect cell assessed as enzyme-mediated (2S,3S,4S,5R,6R)-3,4,5-trihydroxy-6-(5-(4-((6-methoxy-1-methyl-1H-benzo[d]imidazol-2-yl)methoxy)benzyl)-2,4-dioxothiazolidin-3-yl)tetrahydro-2H-pyran-2-carboxylic acid formation at 20 uM after 4 hrs by radio-HPLC/LC-MS/MS analysis in presence of UDPGA. It counts as ADME.

The target of data set [9] is T3, Cytochrome P450 2C8 (Homo sapiens, UniProt P10632).
T3 sequence (P10632 whole entry): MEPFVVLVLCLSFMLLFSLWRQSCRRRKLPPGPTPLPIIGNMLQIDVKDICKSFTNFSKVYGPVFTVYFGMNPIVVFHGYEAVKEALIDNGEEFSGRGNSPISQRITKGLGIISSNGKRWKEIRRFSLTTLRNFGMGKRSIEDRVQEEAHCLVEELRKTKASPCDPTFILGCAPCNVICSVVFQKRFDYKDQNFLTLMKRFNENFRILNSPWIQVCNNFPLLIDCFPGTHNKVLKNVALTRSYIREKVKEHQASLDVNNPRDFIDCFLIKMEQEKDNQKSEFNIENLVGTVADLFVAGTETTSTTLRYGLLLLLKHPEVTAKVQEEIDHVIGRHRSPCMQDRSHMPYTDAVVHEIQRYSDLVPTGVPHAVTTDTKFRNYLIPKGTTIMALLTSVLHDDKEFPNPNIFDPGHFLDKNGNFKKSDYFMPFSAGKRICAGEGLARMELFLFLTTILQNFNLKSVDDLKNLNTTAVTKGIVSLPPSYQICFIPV
Briefly: Activity of human CYP2C8 expressed in microsomes isolated from baculovirus infected insect cell assessed as enzyme-mediated 2-mercapto-3-(4-((6-methoxy-1-methyl-1H-benzo[d]imidazol-2-yl)methoxy)phenyl)propanamide formation at 20 uM after 2 hrs by radio-HPLC/LC-MS/MS analysis in presence of NADPH-generating system and NADPH-generating system/SAM. Format: ADME. The method in brief:
as §1

T1 sequence (P10635 whole entry): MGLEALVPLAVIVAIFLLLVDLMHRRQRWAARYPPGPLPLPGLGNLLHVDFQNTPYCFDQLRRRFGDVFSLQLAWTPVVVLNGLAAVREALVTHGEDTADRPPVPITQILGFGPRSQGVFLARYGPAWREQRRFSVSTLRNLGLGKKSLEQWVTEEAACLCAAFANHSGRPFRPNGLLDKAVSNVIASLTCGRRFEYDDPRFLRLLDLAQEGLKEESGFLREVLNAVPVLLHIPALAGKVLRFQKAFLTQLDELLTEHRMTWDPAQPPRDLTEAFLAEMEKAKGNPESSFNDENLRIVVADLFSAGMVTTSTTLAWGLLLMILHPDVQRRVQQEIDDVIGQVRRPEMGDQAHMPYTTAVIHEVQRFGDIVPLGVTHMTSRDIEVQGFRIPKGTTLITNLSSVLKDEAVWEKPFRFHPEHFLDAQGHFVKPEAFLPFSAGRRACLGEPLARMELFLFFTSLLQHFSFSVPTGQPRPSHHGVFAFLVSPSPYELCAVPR
Cytochrome P450 2C9, sequence (P11712 whole entry): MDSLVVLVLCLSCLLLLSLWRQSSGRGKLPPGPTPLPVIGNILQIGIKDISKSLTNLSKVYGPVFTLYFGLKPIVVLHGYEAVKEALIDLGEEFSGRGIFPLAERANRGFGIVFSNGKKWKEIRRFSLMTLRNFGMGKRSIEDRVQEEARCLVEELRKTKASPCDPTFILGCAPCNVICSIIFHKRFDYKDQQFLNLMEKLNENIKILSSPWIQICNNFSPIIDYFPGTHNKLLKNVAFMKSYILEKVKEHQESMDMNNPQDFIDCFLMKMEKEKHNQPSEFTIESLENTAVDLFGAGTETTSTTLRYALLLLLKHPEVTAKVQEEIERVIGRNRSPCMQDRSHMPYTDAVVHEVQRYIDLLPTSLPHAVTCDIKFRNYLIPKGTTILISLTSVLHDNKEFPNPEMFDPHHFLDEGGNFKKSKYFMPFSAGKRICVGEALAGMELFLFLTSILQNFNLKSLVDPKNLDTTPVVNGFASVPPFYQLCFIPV
Cytochrome P450 2C19, sequence (P33261 whole entry): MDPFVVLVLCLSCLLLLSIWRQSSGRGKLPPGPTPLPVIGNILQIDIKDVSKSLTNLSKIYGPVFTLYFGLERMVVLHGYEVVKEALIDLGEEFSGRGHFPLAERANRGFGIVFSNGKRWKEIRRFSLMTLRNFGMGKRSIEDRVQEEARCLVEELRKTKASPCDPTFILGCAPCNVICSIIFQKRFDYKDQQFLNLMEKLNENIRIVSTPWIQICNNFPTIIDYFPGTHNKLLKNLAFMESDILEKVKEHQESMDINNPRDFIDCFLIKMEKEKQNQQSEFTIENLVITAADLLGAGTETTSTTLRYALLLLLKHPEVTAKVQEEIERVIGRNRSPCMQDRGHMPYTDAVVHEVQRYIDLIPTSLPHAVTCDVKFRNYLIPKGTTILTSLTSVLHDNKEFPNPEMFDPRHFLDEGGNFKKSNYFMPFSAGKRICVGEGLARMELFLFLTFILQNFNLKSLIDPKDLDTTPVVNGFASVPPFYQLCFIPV

Take `COc1ccc2nc(COc3ccc(CC(S)C(=O)O)cc3)n(C)c2c1` (centres undefined): the Drug metabolism result is “metabolite_not_detected” in data set [1] and “metabolite_detected” in data set [2].

With `COc1ccc2nc(COc3ccc(C[14CH]4SC(=O)NC4=O)cc3)n(C)c2c1.Cl` (racemic), the Drug metabolism result in data set [3] is recorded as “metabolite_detected”; in data set [4], “metabolite_not_detected”; in data set [5] it was “metabolite_not_detected”; in [6] it was “metabolite_not_detected”; in [7] it was “metabolite_not_detected”; in [8], “metabolite_not_detected”. In addition, the Drug metabolism entry in data set [9] is recorded as “metabolite_detected”.

For the origin of these results see ChEMBL document CHEMBL3526048, “In vitro metabolism of rivoglitazone, a novel peroxisome proliferator-activated receptor γ agonist, in rat, monkey, and human liver microsomes and freshly isolated hepatocytes” (Drug Metab Dispos, 2011).
